Test results: ChEMBL document CHEMBL1123801, “Synthesis and antifungal activity of new 1-vinylimidazoles” (1987)
In brackets after ≈: the same amount, converted by molar mass.

Tested on: Trichophyton benhamiae
Assay: Minimum inhibitory concentration against Trichophyton asteroides
Type: functional
Outline: (§1)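 Broth microdilution in Sabouraud's glucose broth. Final inocula 1×10^5 cells/mL for the yeast (C. albicans) and 1×10^5 conidia/mL for the mold (A. fumigatus) and the dermatophyte (T. asteroides). MIC read as the fungistatic end point. Lowest value of duplicated experiments.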

Structure (SMILES) | MIC [µg/mL]
CC(C)=C(c1ccccc1OCCCOc1ccccc1)n1ccnc1 | 3.1 (≈ 8.9 µM)
C=C(c1cc(Cl)ccc1OC(C)c1ccsc1)n1ccnc1 (centres undefined) | 0.1 (≈ 0.302 µM)
C=C(c1ccccc1OC)n1ccnc1 | 1.6 (≈ 7.99 µM)
C=C(c1ccccc1OC(C)c1ccccc1)n1ccnc1 (centres undefined) | 0.1 (≈ 0.344 µM)
CC(C)=C(c1ccccc1OCc1ccc(Cl)cc1Cl)n1ccnc1 | 3.1 (≈ 8.3 µM)
C=C(c1cc(Cl)ccc1OC(C)c1cccc(Cl)c1)n1ccnc1 (centres undefined) | 0.1 (≈ 0.278 µM)
CC(C)=C(c1ccccc1OCc1cccc(Cl)c1)n1ccnc1 | 3.1 (≈ 9.15 µM)
CC(C)=C(c1cc(Cl)ccc1OCc1ccc(Cl)cc1)n1ccnc1 | 0.2 (≈ 0.536 µM)
C=C(c1ccccc1OCC)n1ccnc1 | 0.4 (≈ 1.87 µM)
C=C(c1cc(Cl)ccc1OC)n1ccnc1 | 0.4 (≈ 1.7 µM)
CC=C(c1cc(Cl)ccc1OCc1ccc(Cl)cc1)n1ccnc1 | 0.8 (≈ 2.23 µM)
C=C(c1ccccc1OCc1ccsc1)n1ccnc1 | 0.1 (≈ 0.354 µM)
CC(C)=C(c1cc(Cl)ccc1OCc1ccc(Cl)c(Cl)c1)n1ccnc1 | 3.1 (≈ 7.6 µM)
CC(C)=C(c1ccccc1OCc1ccc(C)cc1)n1ccnc1 | 3.1 (≈ 9.74 µM)
C/C=C(\c1ccccc1OC(C)c1cccc(Cl)c1)n1ccnc1 (centres undefined) | 0.1 (≈ 0.295 µM)
CC(C)=C(c1ccccc1OCCc1ccccc1)n1ccnc1 | 0.1 (≈ 0.314 µM)
C=C(c1ccc(Cl)cc1OC)n1ccnc1 | 25 (≈ 107 µM)
C=C(c1cc(Cl)cc(Cl)c1OCc1ccsc1)n1ccnc1 | 6.2 (≈ 17.7 µM)
CC=C(c1cc(Cl)ccc1OCc1ccc(Cl)cc1Cl)n1ccnc1 | 1.6 (≈ 4.06 µM)
C=C(c1cc(Cl)ccc1OCc1ccsc1Cl)n1ccnc1 | 0.1 (≈ 0.285 µM)
CC=C(c1ccccc1OCc1ccc(Cl)cc1Cl)n1ccnc1 | 6.2 (≈ 17.3 µM)
CCC=C(c1cc(Cl)ccc1OCc1ccc(Cl)cc1Cl)n1ccnc1 | 0.2 (≈ 0.491 µM)

The remaining lines, values ahead:

MIC [µg/mL] | Structure (SMILES)
0.1 (≈ 0.308 µM) | C=C(c1ccccc1OC(C)c1ccc(Cl)cc1)n1ccnc1 (centres undefined)
0.4 (≈ 1.23 µM) | C=C(c1ccccc1OC(C)c1cccc(Cl)c1)n1ccnc1 (centres undefined)
0.2 (≈ 0.724 µM) | C=C(c1ccccc1OCc1ccccc1)n1ccnc1
0.1 (≈ 0.293 µM) | C=C(c1ccccc1OCCOc1ccc(Cl)cc1)n1ccnc1
0.1 (≈ 0.344 µM) | C=C(c1ccccc1OCc1ccc(C)cc1)n1ccnc1
3.1 (≈ 9.74 µM) | C=C(c1ccccc1OCc1ccc(C(C)C)cc1)n1ccnc1
0.1 (≈ 0.311 µM) | C=C(c1ccccc1OCc1ccc([N+](=O)[O-])cc1)n1ccnc1
0.2 (≈ 0.59 µM) | C=C(c1ccccc1OCCCc1ccc(Cl)cc1)n1ccnc1
0.1 (≈ 0.329 µM) | C=C(c1ccccc1OCc1ccc(CC)cc1)n1ccnc1
0.2 (≈ 0.59 µM) | C=C(c1cc(Cl)ccc1OCCCc1ccccc1)n1ccnc1
0.1 (≈ 0.322 µM) | C=C(c1ccccc1OCc1ccccc1Cl)n1ccnc1
0.1 (≈ 0.329 µM) | C=C(c1ccccc1OCCCc1ccccc1)n1ccnc1
> 100 | C=C(c1ccc(Cl)cc1OCc1ccc(Cl)cc1)n1ccnc1
50 (≈ 206 µM) | C=C(c1ccccc1OCCCC)n1ccnc1
0.1 (≈ 0.308 µM) | C=C(c1cc(Cl)ccc1OCCc1ccccc1)n1ccnc1
0.1 (≈ 0.438 µM) | C=C(c1ccccc1OCCC)n1ccnc1

Tested on: Candida albicans
Assay: Minimum inhibitory concentration (MIC) against Candida albicans
Type: functional
Outline: as §1

Structure (SMILES) | MIC [µg/mL]
CC(C)=C(c1ccccc1OCCCOc1ccccc1)n1ccnc1 | 25 (≈ 71.7 µM)
C=C(c1cc(Cl)ccc1OC(C)c1ccsc1)n1ccnc1 (centres undefined) | 12.5 (≈ 37.8 µM)
C=C(c1ccccc1OC)n1ccnc1 | > 100
C=C(c1ccccc1OC(C)c1ccccc1)n1ccnc1 (centres undefined) | 25 (≈ 86.1 µM)
CC(C)=C(c1ccccc1OCc1ccc(Cl)cc1Cl)n1ccnc1 | 12.5 (≈ 33.5 µM)
C=C(c1cc(Cl)ccc1OC(C)c1cccc(Cl)c1)n1ccnc1 (centres undefined) | 6.2 (≈ 17.3 µM)
CC(C)=C(c1ccccc1OCc1cccc(Cl)c1)n1ccnc1 | 12.5 (≈ 36.9 µM)
CC(C)=C(c1cc(Cl)ccc1OCc1ccc(Cl)cc1)n1ccnc1 | 6.2 (≈ 16.6 µM)
C=C(c1ccccc1OCC)n1ccnc1 | > 100
C=C(c1cc(Cl)ccc1OC)n1ccnc1 | > 100
CC=C(c1cc(Cl)ccc1OCc1ccc(Cl)cc1)n1ccnc1 | 3.1 (≈ 8.63 µM)
C=C(c1ccccc1OCc1ccsc1)n1ccnc1 | 50 (≈ 177 µM)
CC(C)=C(c1cc(Cl)ccc1OCc1ccc(Cl)c(Cl)c1)n1ccnc1 | 12.5 (≈ 30.7 µM)
CC(C)=C(c1ccccc1OCc1ccc(C)cc1)n1ccnc1 | 25 (≈ 78.5 µM)
C/C=C(\c1ccccc1OC(C)c1cccc(Cl)c1)n1ccnc1 (centres undefined) | 3.1 (≈ 9.15 µM)
CC(C)=C(c1ccccc1OCCc1ccccc1)n1ccnc1 | 50 (≈ 157 µM)
C=C(c1ccc(Cl)cc1OC)n1ccnc1 | > 100
C=C(c1cc(Cl)cc(Cl)c1OCc1ccsc1)n1ccnc1 | > 100
CC=C(c1cc(Cl)ccc1OCc1ccc(Cl)cc1Cl)n1ccnc1 | 12.5 (≈ 31.7 µM)
C=C(c1cc(Cl)ccc1OCc1ccsc1Cl)n1ccnc1 | 25 (≈ 71.2 µM)
CC=C(c1ccccc1OCc1ccc(Cl)cc1Cl)n1ccnc1 | 12.5 (≈ 34.8 µM)
CCC=C(c1cc(Cl)ccc1OCc1ccc(Cl)cc1Cl)n1ccnc1 | 12.5 (≈ 30.7 µM)

The next lines start with the values.

MIC [µg/mL] | Structure (SMILES)
3.1 (≈ 9.54 µM) | C=C(c1ccccc1OC(C)c1ccc(Cl)cc1)n1ccnc1 (centres undefined)
6.2 (≈ 19.1 µM) | C=C(c1ccccc1OC(C)c1cccc(Cl)c1)n1ccnc1 (centres undefined)
12.5 (≈ 45.2 µM) | C=C(c1ccccc1OCc1ccccc1)n1ccnc1
50 (≈ 147 µM) | C=C(c1ccccc1OCCOc1ccc(Cl)cc1)n1ccnc1
3.1 (≈ 10.7 µM) | C=C(c1ccccc1OCc1ccc(C)cc1)n1ccnc1
25 (≈ 78.5 µM) | C=C(c1ccccc1OCc1ccc(C(C)C)cc1)n1ccnc1
12.5 (≈ 38.9 µM) | C=C(c1ccccc1OCc1ccc([N+](=O)[O-])cc1)n1ccnc1
12.5 (≈ 36.9 µM) | C=C(c1ccccc1OCCCc1ccc(Cl)cc1)n1ccnc1
12.5 (≈ 41.1 µM) | C=C(c1ccccc1OCc1ccc(CC)cc1)n1ccnc1
50 (≈ 148 µM) | C=C(c1cc(Cl)ccc1OCCCc1ccccc1)n1ccnc1
6.2 (≈ 19.9 µM) | C=C(c1ccccc1OCc1ccccc1Cl)n1ccnc1
12.5 (≈ 41.1 µM) | C=C(c1ccccc1OCCCc1ccccc1)n1ccnc1
> 100 | C=C(c1ccc(Cl)cc1OCc1ccc(Cl)cc1)n1ccnc1
25 (≈ 103 µM) | C=C(c1ccccc1OCCCC)n1ccnc1
50 (≈ 154 µM) | C=C(c1cc(Cl)ccc1OCCc1ccccc1)n1ccnc1
100 (≈ 438 µM) | C=C(c1ccccc1OCCC)n1ccnc1

Tested on: Aspergillus fumigatus
Assay: Minimum inhibitory concentration (MIC) against Aspergillus fumigatus
Type: functional
Outline: as §1

Structure (SMILES) | MIC [µg/mL]
CC(C)=C(c1ccccc1OCCCOc1ccccc1)n1ccnc1 | 6.2 (≈ 17.8 µM)
C=C(c1cc(Cl)ccc1OC(C)c1ccsc1)n1ccnc1 (centres undefined) | 3.1 (≈ 9.37 µM)
C=C(c1ccccc1OC)n1ccnc1 | 12.5 (≈ 62.4 µM)
C=C(c1ccccc1OC(C)c1ccccc1)n1ccnc1 (centres undefined) | 6.2 (≈ 21.4 µM)
CC(C)=C(c1ccccc1OCc1ccc(Cl)cc1Cl)n1ccnc1 | 1.6 (≈ 4.29 µM)
C=C(c1cc(Cl)ccc1OC(C)c1cccc(Cl)c1)n1ccnc1 (centres undefined) | 12.5 (≈ 34.8 µM)
CC(C)=C(c1ccccc1OCc1cccc(Cl)c1)n1ccnc1 | 3.1 (≈ 9.15 µM)
CC(C)=C(c1cc(Cl)ccc1OCc1ccc(Cl)cc1)n1ccnc1 | 6.2 (≈ 16.6 µM)
C=C(c1ccccc1OCC)n1ccnc1 | 3.1 (≈ 14.5 µM)
C=C(c1cc(Cl)ccc1OC)n1ccnc1 | 3.1 (≈ 13.2 µM)
CC=C(c1cc(Cl)ccc1OCc1ccc(Cl)cc1)n1ccnc1 | 0.8 (≈ 2.23 µM)
C=C(c1ccccc1OCc1ccsc1)n1ccnc1 | 3.1 (≈ 11 µM)
CC(C)=C(c1cc(Cl)ccc1OCc1ccc(Cl)c(Cl)c1)n1ccnc1 | 6.2 (≈ 15.2 µM)
CC(C)=C(c1ccccc1OCc1ccc(C)cc1)n1ccnc1 | 6.2 (≈ 19.5 µM)
C/C=C(\c1ccccc1OC(C)c1cccc(Cl)c1)n1ccnc1 (centres undefined) | 1.6 (≈ 4.72 µM)
CC(C)=C(c1ccccc1OCCc1ccccc1)n1ccnc1 | 0.8 (≈ 2.51 µM)
C=C(c1ccc(Cl)cc1OC)n1ccnc1 | 100 (≈ 426 µM)
C=C(c1cc(Cl)cc(Cl)c1OCc1ccsc1)n1ccnc1 | 100 (≈ 285 µM)
CC=C(c1cc(Cl)ccc1OCc1ccc(Cl)cc1Cl)n1ccnc1 | 0.4 (≈ 1.02 µM)
C=C(c1cc(Cl)ccc1OCc1ccsc1Cl)n1ccnc1 | 6.2 (≈ 17.7 µM)
CC=C(c1ccccc1OCc1ccc(Cl)cc1Cl)n1ccnc1 | 0.1 (≈ 0.278 µM)
CCC=C(c1cc(Cl)ccc1OCc1ccc(Cl)cc1Cl)n1ccnc1 | 0.8 (≈ 1.96 µM)

Next, values leading:

MIC [µg/mL] | Structure (SMILES)
6.2 (≈ 19.1 µM) | C=C(c1ccccc1OC(C)c1ccc(Cl)cc1)n1ccnc1 (centres undefined)
12.5 (≈ 38.5 µM) | C=C(c1ccccc1OC(C)c1cccc(Cl)c1)n1ccnc1 (centres undefined)
3.1 (≈ 11.2 µM) | C=C(c1ccccc1OCc1ccccc1)n1ccnc1
1.6 (≈ 4.69 µM) | C=C(c1ccccc1OCCOc1ccc(Cl)cc1)n1ccnc1
3.1 (≈ 10.7 µM) | C=C(c1ccccc1OCc1ccc(C)cc1)n1ccnc1
3.1 (≈ 9.74 µM) | C=C(c1ccccc1OCc1ccc(C(C)C)cc1)n1ccnc1
6.2 (≈ 19.3 µM) | C=C(c1ccccc1OCc1ccc([N+](=O)[O-])cc1)n1ccnc1
0.8 (≈ 2.36 µM) | C=C(c1ccccc1OCCCc1ccc(Cl)cc1)n1ccnc1
25 (≈ 82.1 µM) | C=C(c1ccccc1OCc1ccc(CC)cc1)n1ccnc1
1.6 (≈ 4.72 µM) | C=C(c1cc(Cl)ccc1OCCCc1ccccc1)n1ccnc1
0.8 (≈ 2.57 µM) | C=C(c1ccccc1OCc1ccccc1Cl)n1ccnc1
3.1 (≈ 10.2 µM) | C=C(c1ccccc1OCCCc1ccccc1)n1ccnc1
> 100 | C=C(c1ccc(Cl)cc1OCc1ccc(Cl)cc1)n1ccnc1
1.6 (≈ 6.6 µM) | C=C(c1ccccc1OCCCC)n1ccnc1
6.3 (≈ 19.4 µM) | C=C(c1cc(Cl)ccc1OCCc1ccccc1)n1ccnc1
1.6 (≈ 7.01 µM) | C=C(c1ccccc1OCCC)n1ccnc1
